Experimental findings from ChEMBL document CHEMBL4043182, “On the synthesis of quinone-based BODIPY hybrids: New insights on antitumor activity and mechanism of action in cancer cells” (Bioorg Med Chem Lett, 2017) are described below.

Active and inactive are the calls of the source. The rule behind the calls is not given here.

For data set [1], the system named is HCT-116. Description: Cytotoxicity against human HCT116 cells after 24 hrs in presence of GSH-OEt by MTT assay. The class given is functional, cell-based. Conditions: HCT-116, 24 h. Put shortly: (§1)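 24 h MTT exposure (0.04–40.92 µM in 0.1% DMSO), with or without co-treatment with GSH ethyl ester (15 mM) to gauge the ROS contribution. MTT was 0.5 mg/mL for 3 h, with formazan dissolved in DMSO and absorbance at 595 nm expressed as % of control. Triplicate, repeated at least three times.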

For data set [2], the system named is PC-3. Kind of data set: Cytotoxicity against human PC3 cells after 24 hrs in absence of GSH-OEt by MTT assay. The class given is functional, cell-based. The conditions noted are these: PC-3, 24 h. Put shortly: as §1
Data set [3] has as its system MDA-MB-435. Kind of data set: Antiproliferative activity against human MDA-MB-435 cells after 72 hrs by MTT assay. The class given is functional, cell-based. The conditions noted are these: MDA-MB-435, 72 h. Put shortly:
(§2)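 MTT reduction: cancer lines plated at 0.7×10^5 to 0.3×10^6 cells/well, V79 and L929 fibroblasts at 0.5×10^5 cells/well. Compounds in DMSO (0.1%) were given for 24 h at 0.04–40.92 µM or 72 h at 0.04–8.19 µM. Fresh medium with 0.5 mg/mL MTT was added for 3 h, then formazan was dissolved in DMSO and read at 595 nm as % of control. IC50 came from nonlinear regression with 95% CI. Doxorubicin (0.001–1.06 µM) was the positive control. Triplicate, ≥3 repeats.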
In general terms: Tetrazolium dyes change colour on reduction, which living cells bring about.

The subject of data set [4] is SF-295. Description: Induction of oxidative stress in human SF295 cells assessed as total GSSG levels at 5 uM after 24 hrs by spectrophotometric analysis (reference value: 1.31 +/- 0.55 microg/mg). The class given is functional.
The test system of data set [5] is HCT-116. Kind of data set: Induction of oxidative stress in human HCT116 cells assessed as total intracellular thiol levels at 5 uM after 24 hrs by spectrophotometric analysis (reference value: 5.02 +/- 0.91 microg/mg). Format: functional.
Data set [6] concerns SF-295. Description: Cytotoxicity against human SF295 cells after 24 hrs in presence of GSH-OEt by MTT assay. The class given is functional, cell-based. The conditions noted are these: SF-295, 24 h. Put shortly: as §1
The test system of data set [7] is HCT-116. Kind of data set: Induction of oxidative stress in human HCT116 cells assessed as GSH to GSSG ratio at 5 uM treated 24 hrs post NAC addition measured after 24 hrs by spectrophotometric analysis (reference value: 3.09 +/- 0.33 microg/mg). Format: functional.
The subject of data set [8] is PC-3. Description: Induction of oxidative stress in human PC3 cells assessed as GSH to GSSG ratio at 5 uM after 24 hrs by spectrophotometric analysis (reference value: 2.69 +/- 0.21 microg/mg). The class given is functional.
Data set [9] concerns PC-3. Description: Induction of oxidative stress in human PC3 cells assessed as total GSH levels at 5 uM treated 24 hrs post NAC addition measured after 24 hrs by spectrophotometric analysis (reference value: 3.04 +/- 0.51 microg/mg). The class given is functional. The method, boiled down:
(§3)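 Cells were pretreated 24 h with 5 mM NAC, then exposed 24 h to test compound at 5 µM. Controls received 0.1% DMSO. Extracts were prepared by sonication and HClO4 precipitation, then neutralized with KOH. Total glutathione was read by DTNB/glutathione reductase/NADPH rate at 412 nm. GSSG was measured after 4-vinylpyridine (0.1%, 1 h, RT) and GSH derived by difference. Values are normalized to protein, triplicates, three independent runs.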

In data set [10] the test system is SF-295. Description: Cytotoxicity against human SF295 cells after 24 hrs in absence of GSH-OEt by MTT assay. The class given is functional, cell-based. The conditions noted are these: SF-295, 24 h. The method, boiled down: as §1
The subject of data set [11] is SF-295. Description: Antiproliferative activity against human SF295 cells after 72 hrs by MTT assay. The conditions noted are these: SF-295, 72 h. The class given is functional, cell-based. The method, boiled down:
as §2

For data set [12], the system named is HCT-116. Kind of data set: Induction of lipid peroxidation in human HCT116 cells assessed as increase in MDA levels at 2.5 to 10 uM after 24 hrs in absence of NAC by TBARS assay. Format: functional, cell-based. Put shortly:
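TBARS: cells were exposed 24 h, with or without 24 h prior 5 mM NAC, and lysed in Tris-HCl. Lysate was heated with TCA/0.25 M HCl and 6.7 mg/mL TBA for 15 min at 100 °C, centrifuged, and read at 532 nm. Hydrolyzed tetramethoxypropane served as standard, with values normalized to protein. H2O2 (10 µM) was the positive control. Three independent experiments in triplicate; ANOVA/Tukey.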

In data set [13] the test system is L929. Description: Induction of oxidative stress in mouse L929 cells assessed as GSH to GSSG ratio at 5 uM treated 24 hrs post NAC addition measured after 24 hrs by spectrophotometric analysis (reference value: 3.55 +/- 0.51 microg/mg). The class given is cell-based. Conditions: l929, 24 h. The method, boiled down: as §3
The test system of data set [14] is SF-295. Description: Induction of oxidative stress in human SF295 cells assessed as total GSSG levels at 5 uM treated 24 hrs post NAC addition measured after 24 hrs by spectrophotometric analysis (reference value: 1.31 +/- 0.55 microg/mg). The class given is functional. The method, boiled down:
as §3

A short description of data set [15]: Selectivity index, ratio of IC50 for mouse L929 cells to IC50 for human PC3 cells. Format: functional. Put shortly: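 Selectivity index is the ratio of the IC50 in a non-cancer murine line (V79 or L929) to the IC50 in the cancer line. […] MTT was 0.5 mg/mL for 3 h, formazan dissolved in DMSO and read at 595 nm as % of control. IC50s were derived by nonlinear regression; triplicate, at least three repeats.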

Data set [16] relates to HCT-116. Kind of data set: Induction of oxidative stress in human HCT116 cells assessed as total GSSG levels at 5 uM after 24 hrs by spectrophotometric analysis (reference value: 1.19 +/- 0.37 microg/mg). Format: functional.
For data set [17], the system named is PC-3. Kind of data set: Induction of oxidative stress in human PC3 cells assessed as total intracellular thiol levels at 5 uM after 24 hrs by spectrophotometric analysis (reference value: 4.23 +/- 0.75 microg/mg). The class given is functional.
The subject of data set [18] is HCT-116. Kind of data set: Geno-toxicity in human HCT116 cells assessed as induction of DNA damage at 2.5 to 10 uM after 24 hrs in absence of NAC by alkaline comet assay. The class given is functional, cell-based. Put shortly:
(§4)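 Alkaline comet assay after 24 h at 2.5, 5 and 10 µM, with or without 24 h pretreatment with 5 mM NAC. Cells were trypsinized and embedded in 0.75% low-melting agarose, then lysed at pH 10, 4 °C, ≥1 h. DNA was unwound 20 min at pH >13 and electrophoresed 20 min at 25 V, 300 mA (0.86 V/cm), then stained with ethidium bromide. 100 cells (2 slides) were scored in classes 0–4 for a damage index. Mean ± SEM, three independent experiments in triplicate.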

In data set [19] the test system is SF-295. Kind of data set: Geno-toxicity in human SF295 cells assessed as induction of DNA damage at 2.5 to 10 uM after 24 hrs in absence of NAC by alkaline comet assay. The class given is functional, cell-based. Put shortly: as §4
In data set [20] the test system is SF-295. Description: Induction of oxidative stress in human SF295 cells assessed as GSH to GSSG ratio at 5 uM after 24 hrs by spectrophotometric analysis (reference value: 2.34 +/- 0.56 microg/mg). The class given is functional.
In data set [21] the test system is HCT-116. Description: Induction of oxidative stress in human HCT116 cells assessed as total GSSG levels at 5 uM treated 24 hrs post NAC addition measured after 24 hrs by spectrophotometric analysis (reference value: 1.19 +/- 0.37 microg/mg). Format: functional.
Data set [22] relates to SF-295. Description: Induction of oxidative stress in human SF295 cells assessed as total intracellular thiol levels at 5 uM after 24 hrs by spectrophotometric analysis (reference value: 4.51 +/- 0.83 microg/mg). The class given is functional.

For orientation: IC50 means the concentration that inhibits the measured activity by half. As to `CC1(C)OC2=C(C(=O)C(=O)c3ccccc32)C1n1cc(CNC2=[N+]3C(=C(c4ccccc4)c4ccc(Cl)n4[B-]3(F)F)C=C2)nn1` (configuration not stated), the IC50 came to 14.2 µM in data set [1]; 4.47 µM in [2]; 810 nM in data set [3]; 9.81 µM in data set [6]; 1960 nM in [10]; 280 nM in data set [11]. Further, the Activity in data set [4] is 2.09 µg/mg; in data set [5], 3.81 µg/mg; in [7], 2.63 µg/mg; in data set [8], 0.37 µg/mg; in [9], 3.13 µg/mg; in [13], 3.08 µg/mg. The Activity in [14] came out at 1.21 µg/mg; in data set [16] it was 2.01 µg/mg; in data set [17], 3.53 µg/mg; in data set [20], 0.39 µg/mg; in [21], 1.38 µg/mg; in data set [22] it was 3.44 µg/mg. The outcome in data set [12], in data set [18] and in data set [19] was Active. Moreover, the Ratio IC50 in data set [15] worked out at 2.4.
